Measured values from ChEMBL document CHEMBL2412970, “Synthesis and anticancer activity of 2,4-disubstituted furo[3,2-b]indole derivatives” (Eur J Med Chem, 2013).

Legend:
COLO 205 = experiment: Cytotoxicity against human COLO205 cells after 48 hrs by MTT assay; format: functional, cell-based; details: COLO 205, 48 h
Summary of the method: (§1)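 Cells were treated with a range of concentrations for 48 h. Viability was read by MTT: formazan was dissolved in DMSO and absorbance read at 570 nm. Untreated or 0.1% DMSO cells served as control. Data are mean from three independent experiments. HL-60, H460 and COLO 205 were kept in RPMI-1640 with 10% FBS and penicillin/streptomycin.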

[1] = Cytotoxicity against human Hep3B cells after 48 hrs by MTT assay; format: functional, cell-based, Hep 3B2
[2] = Cytotoxicity against human H460 cells after 48 hrs by MTT assay; format: functional, cell-based; details: NCI-H460, 48 h; summary of the method: as §1
A498 [3] = experiment: Cytotoxicity against human A498 cells after 48 hrs by MTT assay; format: functional, cell-based; details: A498, 48 h
Detroit 551 = experiment: Cytotoxicity against human Detroit 551 cells after 48 hrs by MTT assay; format: cell-based; details: Detroit 551, 48 h
HL-60 = experiment: Cytotoxicity against human HL60 cells after 48 hrs by MTT assay; format: functional, cell-based; details: HL-60, 48 h; summary of the method: as §1
A498 [4] = experiment: Ratio of YC-1 IC50 to compound IC50 for human A498 cells after 48 hrs by MTT assay; format: functional

SMILES | IC50 (COLO 205) [µM] | IC50 [1] [µM] | IC50 [2] [µM] | IC50 (A498 [3]) [µM] | IC50 (Detroit 551) [µM] | IC50 (HL-60) [µM] | Ratio IC50 (A498 [4])
COC(=O)c1cc2c(o1)c1ccccc1n2Cc1ccc(F)cc1 | > 50 | > 50 | > 50 | > 50 | > 50 | > 50 | 
O=C(O)c1cc2c(o1)c1ccccc1n2Cc1ccccc1 | > 50 | > 50 | > 50 | > 50 | > 50 | > 50 | 
OCc1ccc(-c2nn(Cc3ccccc3)c3ccccc23)o1 |  |  |  | 0.37 |  |  | 
COC(=O)c1ccc(Cn2c3ccccc3c3oc(C(=O)OC)cc32)cc1 | > 50 | > 50 | > 50 | > 50 | > 50 | > 50 | 
OCc1cc2c(o1)c1ccccc1n2Cc1ccc(F)cc1 | 35.9 | 44.2 | 36.7 | 0.69 | > 50 | > 50 | 
OCc1cc2c(o1)c1ccccc1n2Cc1ccc2c(c1)OCO2 | > 50 | > 50 | > 50 | 0.27 | > 50 | > 50 | 
COC(=O)c1cccc(Cn2c3ccccc3c3oc(C(=O)OC)cc32)c1 | > 50 | 50 | > 50 | > 50 | > 50 | 16.5 | 
Cn1c2ccccc2c2oc(CO)cc21 | > 50 | > 50 | 50 | 4.6 | > 50 | > 50 | 
COC(=O)c1cc2c(o1)c1ccccc1n2Cc1ccc(C(=O)OC)[se]1 | > 50 | > 25 | > 25 | > 50 | > 25 | > 25 | 
OCc1cc2c(o1)c1ccccc1n2Cc1ccccc1F | 40.9 | 50 | > 50 | 0.43 | > 50 | > 50 | 
COC(=O)c1cc2c(o1)c1ccccc1n2Cc1cccc(Cl)c1 | > 50 | > 50 | > 50 | > 50 | > 50 | > 50 | 
COC(=O)c1cc2c(o1)c1ccccc1n2Cc1ccccc1 | > 50 | > 50 | > 50 | > 50 | > 50 | > 50 | 
COC(=O)c1cc2c(o1)c1ccccc1n2Cc1ccccc1F | > 50 | > 50 | > 50 | > 50 | > 50 | > 50 | 
COC(=O)c1cc2c(o1)c1ccccc1n2Cc1cccc(OC)c1 | > 50 | > 50 | > 50 | > 50 | > 50 | > 50 | 
OCc1cc2c(o1)c1ccccc1n2Cc1ccccc1 | 30.6 | 50 | > 50 | 0.24 | > 50 | > 50 | 1.5
OCc1cc2c(o1)c1ccccc1n2Cc1ccc(Cl)cc1 | 8.1 | 36.2 | 31.3 | 0.79 | 44.4 | 38.9 | 
COC(=O)c1cc2[nH]c3ccccc3c2o1 | > 50 | > 50 | > 50 | > 50 | > 50 | > 50 | 
OCc1cc2c(o1)c1ccccc1n2Cc1ccc(CO)[se]1 | > 50 | > 50 | > 50 | 0.23 | > 50 | > 50 | 1.5
COC(=O)c1ccc(Cn2c3ccccc3c3oc(C(=O)OC)cc32)o1 | > 50 | > 50 | > 50 | > 50 | > 50 | 50 | 
COC(=O)c1cc2c(o1)c1ccccc1n2C | > 50 | > 50 | 50 | > 50 | > 50 | > 50 | 
COc1ccc(Cn2c3ccccc3c3oc(CO)cc32)cc1 | 29.8 | 45.9 | 42.9 | 0.36 | > 50 | 54.5 | 

SMILES | IC50 (COLO 205) [µM] | IC50 [1] [µM] | IC50 [2] [µM] | IC50 (A498 [3]) [µM] | IC50 (Detroit 551) [µM] | IC50 (HL-60) [µM] | Ratio IC50 (A498 [4])
O=C(O)c1cc2[nH]c3ccccc3c2o1 | > 50 | > 50 | > 50 | > 50 | > 50 | > 50 | 
COc1cccc(Cn2c3ccccc3c3oc(CO)cc32)c1 | 31.9 | 31.9 | 52 | 0.33 | > 50 | 35.4 | 
COC(=O)c1cc2c(o1)c1ccccc1n2Cc1ccccc1OC | 32.9 | 50 | > 50 | > 50 | > 50 | 25.1 | 
OCc1cccc(Cn2c3ccccc3c3oc(CO)cc32)c1 | > 50 | 50 | > 50 | 0.37 | > 50 | > 50 | 
OCc1cc2c(o1)c1ccccc1n2Cc1ccccc1Cl | 26.7 | 43.1 | 30.5 | 5.5 | > 50 | 16.8 | 
OCc1cc2c(o1)c1ccccc1n2Cc1ccc(CO)s1 | > 50 | > 50 | > 50 | 0.69 | > 50 | > 50 | 
OCc1cc2[nH]c3ccccc3c2o1 | > 50 | > 50 | > 50 | 21.8 | > 50 | > 50 | 
CCn1c2ccccc2c2oc(CO)cc21 | > 50 | > 50 | 50 | 3.7 | > 50 | > 50 | 
CCn1c2ccccc2c2oc(C(=O)O)cc21 | > 50 | > 50 | > 50 | > 50 | > 50 | > 50 | 
OCc1cc2c(o1)c1ccccc1n2Cc1cccc(Cl)c1 | 26.4 | 29.8 | 50 | 1.1 | > 50 | 14.7 | 
COC(=O)c1cc2c(o1)c1ccccc1n2Cc1ccc(OC)cc1 | > 50 | 58.6 | > 50 | > 50 | > 50 | > 50 | 
OCc1ccc(Cn2c3ccccc3c3oc(CO)cc32)cc1 | > 50 | > 50 | > 50 | 0.47 | > 50 | > 50 | 
COc1ccccc1Cn1c2ccccc2c2oc(CO)cc21 | 28.3 | 24.6 | 30.8 | 4.3 | 60.5 | 13.3 | 
COC(=O)c1cc2c(o1)c1ccccc1n2Cc1ccccc1Cl | > 25 | > 50 | > 50 | > 50 | > 50 | > 50 | 
CCn1c2ccccc2c2oc(C(=O)OC)cc21 | > 50 | > 50 | > 50 | > 50 | > 50 | > 50 | 
COC(=O)c1cc2c(o1)c1ccccc1n2Cc1ccc(C(=O)OC)s1 | > 50 | > 50 | > 50 | > 50 | > 50 | > 50 | 
Cn1c2ccccc2c2oc(C(=O)O)cc21 | > 50 | > 50 | > 50 | > 50 | > 50 | > 50 | 
COC(=O)c1cc2c(o1)c1ccccc1n2Cc1ccc(Cl)cc1 | > 50 | > 50 | > 50 | > 50 | > 50 | > 50 | 
COC(=O)c1cc2c(o1)c1ccccc1n2Cc1ccc2c(c1)OCO2 | > 50 | > 50 | > 50 | > 50 | > 50 | > 50 | 
COC(=O)c1cc2c(o1)c1ccccc1n2Cc1cccc(F)c1 | > 50 | > 50 | > 50 | > 50 | > 50 | > 50 | 
OCc1cc2c(o1)c1ccccc1n2Cc1cccc(F)c1 | > 50 | 44 | 50 | 0.59 | > 50 | 25 | 
